From ChEMBL document CHEMBL1221317, “S-benzylisothiourea derivatives as small-molecule inhibitors of indoleamine-2,3-dioxygenase” (Bioorg Med Chem Lett, 2010) come the findings set out here.

The target of assay [1] is T1, Indoleamine 2,3-dioxygenase 1 (Homo sapiens, UniProt P14902). The experiment in a line: Inhibition of indoleamine-2,3-dioxygenase. The gist of the method:
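Recombinant IDO, in 50 mM potassium phosphate buffer (pH 6.5) with 20 mM neutralized ascorbic acid, catalase, methylene blue and L-Trp. Incubated at 37 °C for 60 min, then stopped with 30% (w/v) trichloroacetic acid and heated at 50 °C for 15 min. After centrifugation, the supernatant was mixed with 2% (w/v) p-dimethylaminobenzaldehyde in acetic acid to detect kynurenine colorimetrically.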
Target sequence in this assay (P14902 whole entry): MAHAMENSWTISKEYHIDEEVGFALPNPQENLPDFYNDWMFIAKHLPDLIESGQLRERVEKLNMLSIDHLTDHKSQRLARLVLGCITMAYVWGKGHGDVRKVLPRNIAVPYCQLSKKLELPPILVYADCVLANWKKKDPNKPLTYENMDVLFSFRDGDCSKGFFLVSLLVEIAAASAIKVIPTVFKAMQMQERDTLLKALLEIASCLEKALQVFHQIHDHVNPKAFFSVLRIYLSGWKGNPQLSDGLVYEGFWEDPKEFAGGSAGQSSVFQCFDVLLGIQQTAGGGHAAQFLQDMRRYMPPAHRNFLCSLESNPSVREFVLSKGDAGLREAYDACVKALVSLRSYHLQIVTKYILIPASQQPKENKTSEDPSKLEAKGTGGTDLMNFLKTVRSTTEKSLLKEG

The target in assay [2] is T1, Indoleamine 2,3-dioxygenase 1. The experiment in a line: Inhibition of indoleamine-2,3-dioxygenase in human A431 cells assessed as inhibition of IFN-gamma-stimulated kynurenine production. The class given is cell-based, A-431. The method, boiled down: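 A431 cells (2.0 × 10⁵ cells/mL) were seeded and grown overnight. Serial DMSO dilutions of compound were added and incubated for 24 h more. Then 7% (v/v) aqueous trichloroacetic acid and 2% (w/v) p-dimethylaminobenzaldehyde in acetic acid (2:5) were added, and the kynurenine-derived yellow colour was read at 460 nm.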
Target sequence in this assay (P14902 whole entry): as above

For assay [3] the target is unchanged. The experiment in a line: Inhibition of indoleamine-2,3-dioxygenase in human A431 cells assessed as inhibition of IFN-gamma-stimulated kynurenine production at 10 uM. The note with it: A-431. The class given is cell-based. The method, boiled down:
(§1)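 A431 cells were precultured for 24 h, given fresh medium, and treated with compound with or without IFN-γ (5 ng/ml). Culture media and cell extracts were then collected. IDO and α-tubulin in the lysates were detected by western blot, and kynurenine concentration was measured in the culture medium.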
Target sequence in this assay (P14902 whole entry, looked up): as the sequence (P14902 whole entry) above

For a further assay, the system named is A-431. Kind of assay: Inhibition of indoleamine-2,3-dioxygenase expression in human A431 cells at 10 uM. The class given is functional, cell-based. The gist of the method: as §1

Active and inactive are the calls of the source. The calls are words filed in the database; no cut-off is given here. Bounds are passed on as bounds.

The term IC50 denotes the concentration at which inhibition is half-maximal. In the case of `O=S(O)c1ccc(Cl)cc1`, the IC50 in assay [1] was above 100 µM; in assay [2] it was above 20 µM.
Turning to `N=C(N)SCc1ccc(Br)cc1`, the results for the IC50 in assay [1] and in assay [2] were 1.3 µM and 0.8 µM, respectively.
Take `N=C(N)SCCc1cccc(Cl)c1`: the results for the 50% inhibitory concentration (IC50) in assay [1] and in assay [2] were above 100 µM and above 20 µM, respectively.
`Cc1ccc(CSC(=N)N)cc1`: the figures for the IC50 in assay [1] and in assay [2] were 30 µM and 6.8 µM, respectively.
Consider `N=C(N)SCc1ccc(Cl)cc1`, for which the inhibition result in assay [3] is “Active”. For the same compound, the inhibition entry in the assay on A-431 is “inactive”. Also, the IC50 in assay [1] is 2.2 µM; in assay [2] it was 0.6 µM.
As to `CC(C)(C)c1ccc(CSC(=N)N)cc1`, the IC50 in assay [1] was above 100 µM; in assay [2], above 20 µM.
For the compound `Cc1ccc(CS)cc1`, the IC50 in assay [1] turned out to be 1.3 µM; in assay [2], 6.5 µM.
As for `NC(=S)Nc1ccc(Cl)cc1`, the IC50 in assay [1] is above 100 µM; in assay [2] it was above 20 µM.
Regarding `Fc1ccc(CS)cc1`, the IC50 in assay [1] was found to be 1.8 µM; in assay [2], 1.9 µM.
Consider `CSC(=N)NCCc1ccc(Cl)cc1`, for which the values for the IC50 in assay [1] and in assay [2] were above 100 µM and above 20 µM, respectively.
On to `N=C(N)SCc1ccc(C(=O)c2ccccc2)cc1`, for which the IC50 in assay [1] is above 100 µM; in assay [2], above 20 µM.
Consider `NCCc1ccc(Cl)cc1`, for which the IC50 in assay [1] is above 100 µM; in assay [2], above 20 µM.
Take `CCc1ccc(CSC(=N)N)cc1`: the IC50 in assay [1] stood at 16 µM; in assay [2], 2.5 µM.
Consider `SCc1ccc(Cl)cc1Cl`, for which the IC50 in assay [1] came to 3.5 µM; in assay [2] it was 4.6 µM.
`N=C(N)SCc1ccccc1`: the IC50 in assay [1] is 61 µM; in assay [2], above 10 µM.
On the same counts, the results for `Sc1ccc(Cl)cc1` are 1.9 µM and above 20 µM.
On the same counts, the results for `N=C(N)SCCc1ccc(Cl)cc1` are 57 µM and above 20 µM.
For `COc1ccc(CSC(=N)N)cc1`, in that order: 52 µM and 10 µM.
Turning to `NC(=O)NCc1ccc(Cl)cc1`, the IC50 in assay [1] was above 100 µM; in assay [2], above 20 µM.
Regarding `OCc1ccc(Cl)cc1`, the IC50 in assay [1] is above 100 µM; in assay [2], above 20 µM.
On the same counts, the results for `SCc1ccccc1` [BENZENEMETHANETHIOL] are 1.7 µM and 13 µM.
For `N=C(N)SCc1ccc(F)cc1`, the figures for the half-maximal inhibitory concentration (IC50) in assay [1] and in assay [2] were 13 µM and 2 µM, respectively.
On the same counts, the results for `N#Cc1ccc(CSC(=N)N)cc1` are 19 µM and 2.6 µM.
`O=S(=O)(O)c1ccc(Cl)cc1`: the IC50 is above 100 µM in assay [1] and above 20 µM in assay [2].
With `SCc1ccccc1Cl`, the IC50 in assay [1] came to 1.2 µM; in assay [2] it was 15 µM.
Consider `N=C(N)SCc1ccc([N+](=O)[O-])cc1`, for which the IC50 in assay [1] turned out to be 11 µM; in assay [2], 2.2 µM.
`C/N=C(\NC)SCc1ccc(Cl)cc1`: the figures for the IC50 in assay [1] and in assay [2] were 21 µM and above 20 µM, respectively.
Regarding `CS(=O)(=O)c1ccc(CSC(=N)N)cc1`, the values for the IC50 in assay [1] and in assay [2] were above 100 µM and above 10 µM, respectively.
Regarding `N=C(N)SCc1cccc(Cl)c1`, the figures for the IC50 in assay [1] and in assay [2] were 4.6 µM and 1.4 µM, respectively.
As for `COc1ccc(CS)cc1`, the IC50 in assay [1] was determined as 1.4 µM; in assay [2], 9.4 µM.
For `N=C(N)SCCc1ccccc1Cl`, in that order: above 100 µM and above 20 µM.
As to `N=C(N)SCc1ccc(C(F)(F)F)cc1`, the IC50 in assay [1] stood at 2.6 µM; in assay [2], 1.2 µM.
For the compound `NC(=S)NCCc1ccc(Cl)cc1`, the IC50 in assay [1] is 100 µM; in assay [2] it was above 20 µM.
On the same counts, the results for `SCc1ccc(Cl)c(Cl)c1` are 0.1 µM and 1.1 µM.
For `N=C(N)SCc1ccc(Cl)cc1Cl`, in that order: 0.4 µM and 1.1 µM.
On the same counts, the results for `N=C(N)SCc1ccccc1Cl` are 10 µM and 4.8 µM.
`CSC(=N)Nc1ccc(Cl)cc1`: the IC50 in assay [1] is above 100 µM; in assay [2] it was above 20 µM.
Turning to `SCc1ccc(Cl)cc1`, the IC50 in assay [1] stood at 3.2 µM; in assay [2], 1.1 µM.
As to `NCc1ccc(Cl)cc1`, the IC50 is above 100 µM in assay [1] and above 20 µM in assay [2].
On the same counts, the results for `CC(C)c1ccc(CSC(=N)N)cc1` are above 100 µM and above 20 µM.
Take `N=C(N)SCc1ccc(C(=O)O)cc1`: the IC50 is above 100 µM in assay [1] and above 20 µM in assay [2].
Regarding `N=C(N)SCc1ccc(Cl)c(Cl)c1`, the IC50 in assay [1] worked out at 17 µM; in assay [2], 7.3 µM.
